In ChEMBL document CHEMBL4382192, “Discovery of a potent dual ALK and EGFR T790M inhibitor” (Eur J Med Chem, 2017):

How the values were obtained:
[1] = biological target: Non-receptor tyrosine-protein kinase TYK2 (Homo sapiens) (UniProt P29597); assay: Binding affinity to wild-type human partial length TYK2 JH2 pseudokinase domain (G556 to D888 residues) expressed in mammalian expression system assessed as residual binding level at 1 uM by Kinomescan method relative to control
[2] = biological target: Wee1-like protein kinase 2 (Homo sapiens) (UniProt P0C1S8); assay: Binding affinity to wild-type human partial length WEE2 (M204 to K492 residues) expressed in bacterial expression system assessed as residual binding level at 1 uM by Kinomescan method relative to control
Wee1-like protein kinase 2 (Homo sapiens), sequence (P0C1S8 whole entry, looked up, the tested form may be a part): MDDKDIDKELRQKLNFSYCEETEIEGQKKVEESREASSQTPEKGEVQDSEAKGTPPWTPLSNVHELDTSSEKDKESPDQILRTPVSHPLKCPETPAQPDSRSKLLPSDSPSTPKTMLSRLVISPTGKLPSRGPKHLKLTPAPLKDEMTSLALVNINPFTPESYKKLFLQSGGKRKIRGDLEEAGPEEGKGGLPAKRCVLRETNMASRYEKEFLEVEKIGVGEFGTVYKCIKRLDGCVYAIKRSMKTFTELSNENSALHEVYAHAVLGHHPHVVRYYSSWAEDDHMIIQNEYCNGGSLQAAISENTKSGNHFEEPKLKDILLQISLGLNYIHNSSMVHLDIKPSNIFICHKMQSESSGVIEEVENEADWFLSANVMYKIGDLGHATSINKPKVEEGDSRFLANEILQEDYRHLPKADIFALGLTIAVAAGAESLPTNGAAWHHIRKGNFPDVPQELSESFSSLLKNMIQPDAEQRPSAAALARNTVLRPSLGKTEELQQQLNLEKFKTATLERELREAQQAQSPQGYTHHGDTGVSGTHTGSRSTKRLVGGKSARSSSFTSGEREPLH

[3] = biological target: Tyrosine-protein kinase receptor Tie-1 (Homo sapiens) (UniProt P35590); assay: Binding affinity to wild-type human partial length TIE1 (T819 to A1138 residues) expressed in bacterial expression system assessed as residual binding level at 1 uM by Kinomescan method relative to control
[4] = biological target: Casein kinase I isoform delta (Homo sapiens) (UniProt P48730); assay: Binding affinity to wild-type human full length CSNK1D (M1 to K409 residues) expressed in bacterial expression system assessed as residual binding level at 1 uM by Kinomescan method relative to control
[5] = biological target: Dual specificity protein kinase CLK3 (Homo sapiens) (UniProt P49761); assay: Binding affinity to wild-type human full length CLK3 (M1 to R490 residues) expressed in bacterial expression system assessed as residual binding level at 1 uM by Kinomescan method relative to control
[6] = biological target: Fibroblast growth factor receptor 3 (Homo sapiens) (UniProt P22607); assay: Binding affinity to wild-type human partial length FGFR3 (R442 to S771 residues) expressed in bacterial expression system assessed as residual binding level at 1 uM by Kinomescan method relative to control
Fibroblast growth factor receptor 3 (Homo sapiens), sequence (P22607 23-806 limits assumed): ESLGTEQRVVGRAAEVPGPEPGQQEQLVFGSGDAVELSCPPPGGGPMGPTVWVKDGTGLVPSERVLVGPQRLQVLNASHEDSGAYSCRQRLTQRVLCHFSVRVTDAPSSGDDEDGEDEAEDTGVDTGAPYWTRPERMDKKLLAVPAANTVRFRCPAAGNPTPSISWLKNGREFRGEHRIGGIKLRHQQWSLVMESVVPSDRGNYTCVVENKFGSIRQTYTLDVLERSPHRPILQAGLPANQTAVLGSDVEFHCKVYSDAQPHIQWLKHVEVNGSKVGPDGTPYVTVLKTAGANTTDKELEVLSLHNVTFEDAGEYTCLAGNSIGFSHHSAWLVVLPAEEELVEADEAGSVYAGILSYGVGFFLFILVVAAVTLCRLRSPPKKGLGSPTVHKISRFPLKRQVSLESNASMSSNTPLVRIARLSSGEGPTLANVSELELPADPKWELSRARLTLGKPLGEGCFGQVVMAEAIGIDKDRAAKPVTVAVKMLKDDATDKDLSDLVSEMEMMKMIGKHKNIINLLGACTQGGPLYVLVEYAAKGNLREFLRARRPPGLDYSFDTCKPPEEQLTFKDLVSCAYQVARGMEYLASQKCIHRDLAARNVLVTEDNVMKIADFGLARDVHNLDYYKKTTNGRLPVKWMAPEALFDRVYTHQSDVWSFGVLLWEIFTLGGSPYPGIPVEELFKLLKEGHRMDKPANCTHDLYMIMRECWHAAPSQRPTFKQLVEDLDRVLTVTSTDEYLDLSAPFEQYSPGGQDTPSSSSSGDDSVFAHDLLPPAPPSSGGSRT

[7] = biological target: Phosphatidylinositol 4,5-bisphosphate 3-kinase catalytic subunit gamma isoform (Homo sapiens) (UniProt P48736); assay: Binding affinity to wild-type human partial length PIK3CG (S144 to A1102 residues) expressed in mammalian expression system assessed as residual binding level at 1 uM by Kinomescan method relative to control
Phosphatidylinositol 4,5-bisphosphate 3-kinase catalytic subunit gamma isoform (Homo sapiens), sequence (P48736 whole entry, looked up, the tested form may be a part, canonical isoform): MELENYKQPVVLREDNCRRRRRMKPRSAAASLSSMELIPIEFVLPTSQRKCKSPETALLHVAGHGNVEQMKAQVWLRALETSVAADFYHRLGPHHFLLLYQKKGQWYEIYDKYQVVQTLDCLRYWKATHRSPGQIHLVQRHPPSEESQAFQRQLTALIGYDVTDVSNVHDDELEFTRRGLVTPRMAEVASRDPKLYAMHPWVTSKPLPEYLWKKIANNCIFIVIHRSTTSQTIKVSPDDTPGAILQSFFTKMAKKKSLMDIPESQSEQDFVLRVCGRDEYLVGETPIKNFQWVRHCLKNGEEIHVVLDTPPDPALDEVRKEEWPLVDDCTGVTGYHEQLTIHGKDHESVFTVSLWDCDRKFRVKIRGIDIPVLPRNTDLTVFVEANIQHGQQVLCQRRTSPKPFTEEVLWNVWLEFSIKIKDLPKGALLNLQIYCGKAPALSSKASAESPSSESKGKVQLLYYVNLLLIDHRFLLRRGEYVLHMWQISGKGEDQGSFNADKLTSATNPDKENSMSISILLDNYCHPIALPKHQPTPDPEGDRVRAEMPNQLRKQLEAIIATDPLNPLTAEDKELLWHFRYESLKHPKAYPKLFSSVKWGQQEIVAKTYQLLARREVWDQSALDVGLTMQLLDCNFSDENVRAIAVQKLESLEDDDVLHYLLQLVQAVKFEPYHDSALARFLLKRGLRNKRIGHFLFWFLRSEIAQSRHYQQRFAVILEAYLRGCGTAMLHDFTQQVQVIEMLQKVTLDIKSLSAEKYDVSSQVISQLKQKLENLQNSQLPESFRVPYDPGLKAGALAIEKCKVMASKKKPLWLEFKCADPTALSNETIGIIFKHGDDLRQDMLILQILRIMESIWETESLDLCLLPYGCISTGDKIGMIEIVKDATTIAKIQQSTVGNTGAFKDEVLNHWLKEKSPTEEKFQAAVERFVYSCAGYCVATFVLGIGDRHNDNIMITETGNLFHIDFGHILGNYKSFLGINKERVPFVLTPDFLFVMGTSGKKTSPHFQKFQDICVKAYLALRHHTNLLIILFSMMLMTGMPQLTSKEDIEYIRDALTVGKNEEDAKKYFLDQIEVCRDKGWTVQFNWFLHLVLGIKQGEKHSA

[8] = biological target: Peripheral plasma membrane protein CASK (Homo sapiens) (UniProt O14936); assay: Binding affinity to wild-type human partial length CASK (M1 to H315 residues) expressed in mammalian expression system assessed as residual binding level at 1 uM by Kinomescan method relative to control
[9] = biological target: Mitogen-activated protein kinase 3 (Homo sapiens) (UniProt P27361); assay: Binding affinity to wild-type human full length ERK1 (M1 to P379 residues) expressed in bacterial expression system assessed as residual binding level at 1 uM by Kinomescan method relative to control
Mitogen-activated protein kinase 3 (Homo sapiens), sequence (P27361 whole entry, the tested form may be a part): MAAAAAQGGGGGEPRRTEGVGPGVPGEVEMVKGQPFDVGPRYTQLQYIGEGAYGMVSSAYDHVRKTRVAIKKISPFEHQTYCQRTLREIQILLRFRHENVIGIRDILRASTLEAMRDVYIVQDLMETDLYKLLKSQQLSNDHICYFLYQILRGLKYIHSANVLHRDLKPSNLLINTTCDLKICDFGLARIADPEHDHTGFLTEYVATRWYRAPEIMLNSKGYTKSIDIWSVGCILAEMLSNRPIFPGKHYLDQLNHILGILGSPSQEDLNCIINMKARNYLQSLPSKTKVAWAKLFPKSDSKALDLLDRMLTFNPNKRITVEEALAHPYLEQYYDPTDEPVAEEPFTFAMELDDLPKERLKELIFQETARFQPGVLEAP
Procedure, shortened: (§1)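 Single-point kinome-wide KINOMEscan binding panel, test compound at 1 μM, run by the provider's standard protocol.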

CYP2C19 = CYP2C19 (Homo sapiens, UniProt P33261); assay: Residual activity of CYP2C19 in human liver microsomes at 10 uM using S-mephenytoin 4-hydroxylase as substrate preincubated for 5 mins followed by NADPH addition measured after 15 mins by LC/MS/MS analysis relative to control; settings: probe S-mephenytoin (4-hydroxylation)
[10] = biological target: Ribosomal protein S6 kinase alpha-6 (Homo sapiens) (UniProt Q9UK32); assay: Binding affinity to wild-type human partial length N-terminal RSK4 kinase domain 1 (M1 to E397 residues) expressed in mammalian expression system assessed as residual binding level at 1 uM by Kinomescan method relative to control
[11] = biological target: Serine/threonine-protein kinase 24 (Homo sapiens) (UniProt Q9Y6E0); assay: Binding affinity to wild-type human partial length MST3 (A30 to S311 residues) expressed in bacterial expression system assessed as residual binding level at 1 uM by Kinomescan method relative to control
[12] = biological target: Serine/threonine-protein kinase Nek7 (Homo sapiens) (UniProt Q8TDX7); assay: Binding affinity to wild-type human full length NEK7 (M1 to S302 residues) expressed in bacterial expression system assessed as residual binding level at 1 uM by Kinomescan method relative to control; procedure, shortened: as §1
Serine/threonine-protein kinase Nek7 (Homo sapiens), sequence (Q8TDX7 whole entry, looked up, the tested form may be a part): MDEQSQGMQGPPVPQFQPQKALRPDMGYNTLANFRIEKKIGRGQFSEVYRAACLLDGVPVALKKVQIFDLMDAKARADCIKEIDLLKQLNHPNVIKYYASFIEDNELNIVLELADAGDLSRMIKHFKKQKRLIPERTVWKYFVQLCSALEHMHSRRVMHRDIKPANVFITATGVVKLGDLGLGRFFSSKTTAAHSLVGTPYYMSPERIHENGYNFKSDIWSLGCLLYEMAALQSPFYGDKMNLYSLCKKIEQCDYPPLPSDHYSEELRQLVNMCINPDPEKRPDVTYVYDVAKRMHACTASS

[13] = biological target: Misshapen-like kinase 1 (Homo sapiens) (UniProt Q8N4C8); assay: Binding affinity to wild-type human partial length MINK (M1 to K312 residues) expressed in mammalian expression system assessed as residual binding level at 1 uM by Kinomescan method relative to control
[14] = biological target: Dual specificity protein kinase CLK4 (Homo sapiens) (UniProt Q9HAZ1); assay: Binding affinity to wild-type human partial length CLK4 (R135 to K481 residues) expressed in bacterial expression system assessed as residual binding level at 1 uM by Kinomescan method relative to control
Dual specificity protein kinase CLK4 (Homo sapiens), sequence (Q9HAZ1 whole entry, looked up, the tested form may be a part): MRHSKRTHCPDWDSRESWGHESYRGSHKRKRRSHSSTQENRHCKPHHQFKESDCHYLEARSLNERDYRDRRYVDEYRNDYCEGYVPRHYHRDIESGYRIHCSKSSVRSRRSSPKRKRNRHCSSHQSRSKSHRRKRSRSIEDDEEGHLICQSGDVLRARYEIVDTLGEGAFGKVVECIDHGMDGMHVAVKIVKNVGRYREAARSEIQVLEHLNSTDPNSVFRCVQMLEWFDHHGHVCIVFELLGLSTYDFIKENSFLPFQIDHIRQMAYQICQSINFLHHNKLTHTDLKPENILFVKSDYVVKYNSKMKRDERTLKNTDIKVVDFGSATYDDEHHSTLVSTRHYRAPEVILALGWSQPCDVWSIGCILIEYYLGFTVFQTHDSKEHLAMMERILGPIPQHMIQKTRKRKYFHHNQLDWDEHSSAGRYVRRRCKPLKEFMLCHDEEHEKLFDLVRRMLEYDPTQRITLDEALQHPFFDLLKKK

[15] = biological target: Cyclin-G-associated kinase (Homo sapiens) (UniProt O14976); assay: Binding affinity to wild-type human partial length GAK (G13 to Y338 residues) expressed in bacterial expression system assessed as residual binding level at 1 uM by Kinomescan method relative to control
[16] = biological target: Bone morphogenetic protein receptor type-1B (Homo sapiens) (UniProt O00238); assay: Binding affinity to wild-type human partial length BMPR1B (D178 to L502 residues) expressed in mammalian expression system assessed as residual binding level at 1 uM by Kinomescan method relative to control
[17] = biological target: TGF-beta receptor type-1 (Homo sapiens) (UniProt P36897); assay: Binding affinity to wild-type human partial length TGFBR1 (D179 to M503 residues) expressed in bacterial expression system assessed as residual binding level at 1 uM by Kinomescan method relative to control
TGF-beta receptor type-1 (Homo sapiens), sequence (P36897 whole entry, the tested form may be a part, canonical isoform): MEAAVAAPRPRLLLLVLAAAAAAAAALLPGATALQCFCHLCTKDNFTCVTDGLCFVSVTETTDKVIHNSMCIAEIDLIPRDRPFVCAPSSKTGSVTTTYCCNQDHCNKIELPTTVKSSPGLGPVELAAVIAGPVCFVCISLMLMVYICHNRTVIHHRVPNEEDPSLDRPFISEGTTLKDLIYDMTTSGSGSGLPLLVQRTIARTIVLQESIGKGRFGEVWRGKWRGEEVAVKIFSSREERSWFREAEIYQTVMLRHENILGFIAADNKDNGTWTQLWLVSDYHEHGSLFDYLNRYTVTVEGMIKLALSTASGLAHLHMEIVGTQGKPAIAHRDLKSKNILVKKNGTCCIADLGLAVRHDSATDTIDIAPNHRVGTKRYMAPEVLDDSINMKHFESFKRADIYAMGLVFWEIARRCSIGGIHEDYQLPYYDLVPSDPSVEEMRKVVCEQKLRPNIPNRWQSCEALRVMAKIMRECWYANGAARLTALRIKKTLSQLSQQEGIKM

[18] = biological target: Phosphorylase b kinase gamma catalytic chain, skeletal muscle/heart isoform (Homo sapiens) (UniProt Q16816); assay: Binding affinity to wild-type human full length PHKG1 (M1 to Y387 residues) expressed in bacterial expression system assessed as residual binding level at 1 uM by Kinomescan method relative to control; procedure, shortened: as §1
Phosphorylase b kinase gamma catalytic chain, skeletal muscle/heart isoform (Homo sapiens), sequence (Q16816 whole entry, looked up, the tested form may be a part, canonical isoform): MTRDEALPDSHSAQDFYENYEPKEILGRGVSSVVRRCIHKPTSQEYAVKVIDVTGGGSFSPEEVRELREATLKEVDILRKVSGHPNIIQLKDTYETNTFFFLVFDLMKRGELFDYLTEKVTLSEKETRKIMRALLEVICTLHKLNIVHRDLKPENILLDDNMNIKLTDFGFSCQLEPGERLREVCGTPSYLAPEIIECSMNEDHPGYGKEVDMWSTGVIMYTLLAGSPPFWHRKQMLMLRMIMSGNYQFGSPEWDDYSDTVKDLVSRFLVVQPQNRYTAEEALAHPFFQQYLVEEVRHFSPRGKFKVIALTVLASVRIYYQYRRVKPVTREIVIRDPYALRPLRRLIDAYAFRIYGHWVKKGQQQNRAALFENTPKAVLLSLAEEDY

[19] = tested on: Mast/stem cell growth factor receptor Kit (Homo sapiens), P10721 [A829P]; assay: Binding affinity to human partial length KIT A829P mutant (I571 to D952 residues) expressed in mammalian expression system assessed as residual binding level at 1 uM by Kinomescan method relative to control
Procedure, shortened: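 Kinome-wide selectivity panel run by the KINOMEscan method, with the test compound at a single concentration of 1 μM. Wild-type and mutant kinases were profiled in the same screen.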

[20] = biological target: MAP kinase-activated protein kinase 2 (Homo sapiens) (UniProt P49137); assay: Binding affinity to wild-type human partial length MAPKAPK2 (V48 to D345 residues) expressed in bacterial expression system assessed as residual binding level at 1 uM by Kinomescan method relative to control
[21] = biological target: Serine/threonine-protein kinase RIO3 (Homo sapiens) (UniProt O14730); assay: Binding affinity to wild-type human full length RIOK3 (M1 to E519 residues) expressed in bacterial expression system assessed as residual binding level at 1 uM by Kinomescan method relative to control; procedure, shortened: as §1
Serine/threonine-protein kinase RIO3 (Homo sapiens), sequence (O14730 whole entry, the tested form may be a part): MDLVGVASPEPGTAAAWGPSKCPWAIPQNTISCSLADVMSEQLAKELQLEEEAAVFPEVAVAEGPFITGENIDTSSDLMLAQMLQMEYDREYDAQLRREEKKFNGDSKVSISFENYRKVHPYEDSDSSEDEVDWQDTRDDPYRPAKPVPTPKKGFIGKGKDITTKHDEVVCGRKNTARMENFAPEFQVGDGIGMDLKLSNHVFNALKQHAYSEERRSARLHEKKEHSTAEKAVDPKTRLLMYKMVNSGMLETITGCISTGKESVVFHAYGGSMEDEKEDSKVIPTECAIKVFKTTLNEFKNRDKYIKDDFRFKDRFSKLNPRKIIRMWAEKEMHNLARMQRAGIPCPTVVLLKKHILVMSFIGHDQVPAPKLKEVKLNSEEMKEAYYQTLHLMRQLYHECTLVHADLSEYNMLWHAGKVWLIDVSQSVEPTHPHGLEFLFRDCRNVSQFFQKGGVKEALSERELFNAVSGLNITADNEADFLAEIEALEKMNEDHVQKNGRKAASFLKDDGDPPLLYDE

[22] = biological target: Receptor tyrosine-protein kinase erbB-2 (Homo sapiens, UniProt P04626); assay: Inhibition of recombinant His-tagged human ErbB2 cytoplasmic domain expressed in baculovirus expression system by Z-LYTE assay

C=CC(=O)Nc1cc(Nc2ncc(Cl)c(Nc3ccccc3S(=O)(=O)C(C)C)n2)c(OC)cc1N(C)CCN(C)C
Activity [1]: 100%
Activity [2]: 93%
Activity [3]: 8.8%
Activity [4]: 82%
Activity [5]: 23%
Activity [6]: 19%
Activity [7]: 98%
Activity [8]: 95%
Activity [9]: 77%
Activity at […], 10 µM (CYP2C19): 86%
Activity [10]: 15%
Activity [11]: 39%
Activity [12]: 72%
Activity [13]: 34%
Activity [14]: 15%
Activity [15]: 29%
Activity [16]: 0%
Activity [17]: 18%
Activity [18]: 24%
Activity [19]: 45%
Activity [20]: 100%
Activity [21]: 93%
IC50 [22]: 37 nM
